Experimental data from ChEMBL document CHEMBL3232842, “Synthesis and pharmacological evaluation of novel limonin derivatives as anti-inflammatory and analgesic agents with high water solubility” (Bioorg Med Chem Lett, 2014).
Calls of active or inactive are those of the source. No cut-off for these calls is given here.

Key:
[1] = Dissociation constant, pKa of the compound; assay type: physicochemical
[2] = Partition coefficient, log D of the compound at pH 7.4; assay type: physicochemical; conditions: octanol/water
[3] = Intrinsic aqueous solubility of the compound; assay type: physicochemical; conditions: read-out: Intrinsic_solubility
In short: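 Determined on a Gemini Profiler by potentiometric titration (Avdeef–Bucher method), which also gave pKa; logD at pH 7.4.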

Mus musculus [4] = assay: Analgesic activity in mouse assessed as inhibition of acetic acid-induced writhing at 70 mg/kg, ig administered 1 hr before acetic acid challenge measured after 15 mins; assay type: functional; conditions: po, route intragastric
In short: (§1)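 Mice dosed by gavage with compound suspended in 0.5% CMC-Na; the model group got vehicle only. 1 h later, 0.7% acetic acid in saline was injected i.p. at 0.1 ml/10 g body weight. Writhes were counted 15 min after the stimulus. Results are mean ± SEM, n = 8.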

Mus musculus [5] = assay: Analgesic activity in mouse assessed as increase in tail-curl latency time at 100 mg/kg, ig measured after 60 mins by tail-immersion test; assay type: functional, organism-based; design: dose 100 mg/kg
In short: (§2)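 Mice dosed by gavage with 100 mg/kg suspended in 0.5% CMC-Na. Tail-curl latency in the tail-immersion test was recorded before dosing and at 30, 60, 90 and 120 min afterward. Results are given as mean ± SEM (n = 8), with one-way ANOVA against control.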

Mus musculus [6] = assay: Antiinflammatory activity in mouse assessed as xylene-induced ear swollen extent at 100 mg/kg, ig administered 90 mins prior to xylene challenge measured after 30 mins (reference value: 132.8 +/-16.3%); assay type: functional; conditions: route intragastric
In short: (§3)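 Mice were given compound by gavage as a suspension in 0.5% CMC-Na; the vehicle group got 0.5% CMC-Na. 90 min later, 25 µl xylene was applied to both surfaces of the right ear, with the left ear as control. Mice were killed 30 min later. 8 mm punches were taken from both ears and weighed, and swelling was expressed relative to the left ear weight. Results are mean ± SEM, n = 8.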

Mus musculus [7] = assay: Antiinflammatory activity in mouse assessed as inhibition of xylene-induced ear swelling at 100 mg/kg, ig administered 90 mins prior to xylene challenge measured after 30 mins; assay type: functional; conditions: po, route intragastric; in short: as §3
Mus musculus [8] = organism: Mus musculus; assay: animal or person; conditions: Ear, po, read-out: INH
Mus musculus [9] = assay: Analgesic activity in mouse assessed as increase in tail-curl latency time at 100 mg/kg, ig measured after 30 to 90 mins by tail-immersion test; assay type: functional, organism-based; design: dose 100 mg/kg; in short: as §2
Mus musculus [10] = assay: Analgesic activity in mouse assessed as increase in tail-curl latency time at 100 mg/kg, ig measured after 90 mins by tail-immersion test; assay type: functional, organism-based; design: dose 100 mg/kg; in short: as §2
Mus musculus [11] = assay: Analgesic activity in mouse assessed as inhibition of acetic acid-induced writhing at 200 mg/kg, ig administered 1 hr before acetic acid challenge measured after 15 mins; assay type: functional; conditions: po, route intragastric; in short: as §1
[12] = Equilibrium solubility of the compound by classical saturation shake flask method; assay type: physicochemical
In short: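 Equilibrium solubility measured by the classical saturation shake-flask method.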

Mus musculus [13] = assay: Analgesic activity in mouse assessed as increase in tail-curl latency time at 100 mg/kg, ig measured after 30 to 120 mins by tail-immersion test; assay type: functional, organism-based; design: dose 100 mg/kg; in short: as §2

Compound `CC1(C)O[C@H]2CC(=O)OC[C@]23[C@H]2CC[C@]4(C)C(=CC(=O)O[C@H]4c4ccoc4)[C@]2(C)/C(=N\OCCN2CCCCC2)C[C@@H]13.Cl` has a pKa [1] of 8.52, a logD [2] of 0.81 and a solubility [3] of 19800 µg/mL. The inhibition in vivo at 70 mg/kg (Mus musculus [4]) was 44.3%, the Activity (Mus musculus [5]) was “Active” and the Ear swelling extent (Mus musculus [6]) was 99.1%. For the same compound, the inhibition in vivo at 100 mg/kg (Mus musculus [7]) was 25.4%.

Work on `COc1ccc2cc([C@H](C)C(=O)O)ccc2c1` [NAPROXEN] yielded an inhibition in vivo at 150 mg/kg (Mus musculus [8]) of 36.6%.

`CN(C)CCO/N=C1/C[C@H]2C(C)(C)O[C@H]3CC(=O)OC[C@]32[C@H]2CC[C@@]3(C)[C@H](c4ccoc4)OC(=O)[C@H]4O[C@]43[C@]12C.Cl` gave a pKa [1] of 8.78, a logD [2] of 0.59 and a solubility [3] of 17800 µg/mL. The inhibition in vivo at 70 mg/kg (Mus musculus [4]) was 68.6%, the Activity (Mus musculus [9]) was “Active” and the Ear swelling extent (Mus musculus [6]) was 72.4%. For the same compound, the inhibition in vivo at 100 mg/kg (Mus musculus [7]) was 45.5%.

For `CC1(C)O[C@H]2CC(=O)OC[C@]23[C@H]2CC[C@@]4(C)[C@H](c5ccoc5)OC(=O)[C@H]5O[C@]54[C@]2(C)/C(=N\OCCN2CCOCC2)C[C@@H]13.Cl`, the pKa [1] was 6.11, the logD [2] was 2.45 and the solubility [3] was 4500 µg/mL. The inhibition in vivo at 70 mg/kg (Mus musculus [4]) was 58%, the Activity (Mus musculus [9]) was “Active” and the Ear swelling extent (Mus musculus [6]) was 62.4%. It also gave an inhibition in vivo at 100 mg/kg (Mus musculus [7]) of 53%.

`CCN(CC)CCO/N=C1/C[C@H]2C(C)(C)O[C@H]3CC(=O)OC[C@]32[C@H]2CC[C@@]3(C)[C@H](c4ccoc4)OC(=O)[C@H]4O[C@]43[C@]12C.Cl` showed a pKa [1] of 9.17, a logD [2] of 0.26 and a solubility [3] of 14500 µg/mL. The inhibition in vivo at 70 mg/kg (Mus musculus [4]) was 80%, the Activity (Mus musculus [9]) was “Active” and the Activity (Mus musculus [10]) was “Active”. It also gave an Ear swelling extent (Mus musculus [6]) of 32.6% and an inhibition in vivo at 100 mg/kg (Mus musculus [7]) of 75.5%.

Work on `CN(C)CCCO/N=C1/C[C@H]2C(C)(C)O[C@H]3CC(=O)OC[C@]32[C@H]2CC[C@]3(C)C(=CC(=O)O[C@H]3c3ccoc3)[C@]12C.Cl` yielded a pKa [1] of 9.39, a logD [2] of 0.19 and a solubility [3] of 9400 µg/mL. The inhibition in vivo at 70 mg/kg (Mus musculus [4]) was 60.7%, the Activity (Mus musculus [5]) was “Active” and the Ear swelling extent (Mus musculus [6]) was 97.8%. It also gave an inhibition in vivo at 100 mg/kg (Mus musculus [7]) of 26.4%.

Work on `CC1(C)O[C@H]2CC(=O)OC[C@]23[C@H]2CC[C@@]4(C)[C@H](c5ccoc5)OC(=O)[C@H]5O[C@]54[C@]2(C)/C(=N\OCCN2CCCCC2)C[C@@H]13.Cl` yielded a pKa [1] of 8.87, a logD [2] of 0.44 and a solubility [3] of 25300 µg/mL. The inhibition in vivo at 70 mg/kg (Mus musculus [4]) was 70.5%, the Activity (Mus musculus [9]) was “Active” and the Activity (Mus musculus [5]) was “Active”. For the same compound, the Ear swelling extent (Mus musculus [6]) was 60.1% and the inhibition in vivo at 100 mg/kg (Mus musculus [7]) was 54.8%.

In the case of `CN(C)CCCO/N=C1/C[C@H]2C(C)(C)O[C@H]3CC(=O)OC[C@]32[C@H]2CC[C@@]3(C)[C@H](c4ccoc4)OC(=O)[C@H]4O[C@]43[C@]12C.Cl`, the pKa [1] is reported as 9.28, the logD [2] is reported as 0.37 and the solubility [3] is reported as 9600 µg/mL. The inhibition in vivo at 70 mg/kg (Mus musculus [4]) was 64.1%, the Activity (Mus musculus [9]) was “Active” and the Ear swelling extent (Mus musculus [6]) was 71.6%. It also gave an inhibition in vivo at 100 mg/kg (Mus musculus [7]) of 46.1%.

`CC(=O)Oc1ccccc1C(=O)O` [ASPIRIN] gave an inhibition in vivo at 200 mg/kg (Mus musculus [11]) of 71.8%.

With `CC1(C)O[C@H]2CC(=O)OC[C@@]23[C@H]1CC(=O)[C@@]1(C)C2=CC(=O)O[C@H](c4ccoc4)[C@]2(C)CC[C@@H]13` [DESOXYLIMONIN] the solubility thermodynamic [12] was < 5 µg/mL, the inhibition in vivo at 70 mg/kg (Mus musculus [4]) was 24.6% and the Ear swelling extent (Mus musculus [6]) was 111.7%. For the same compound, the inhibition in vivo at 100 mg/kg (Mus musculus [7]) was 15.9% and the Activity (Mus musculus [13]) was “inactive”.

In the case of `CC1(C)O[C@H]2CC(=O)OC[C@]23[C@H]2CC[C@@]4(C)[C@H](c5ccoc5)OC(=O)[C@H]5O[C@]54[C@]2(C)C(=O)C[C@@H]13` [LIMONIN], the solubility thermodynamic [12] is reported as < 5 µg/mL, the inhibition in vivo at 70 mg/kg (Mus musculus [4]) is reported as 45.9% and the Ear swelling extent (Mus musculus [6]) is reported as 89.3%. The inhibition in vivo at 100 mg/kg (Mus musculus [7]) was 32.7%.

`CCN(CC)CCO/N=C1/C[C@H]2C(C)(C)O[C@H]3CC(=O)OC[C@]32[C@H]2CC[C@]3(C)C(=CC(=O)O[C@H]3c3ccoc3)[C@]12C.Cl` gave a pKa [1] of 9.49, a logD [2] of 0.57 and a solubility [3] of 1900 µg/mL. For the same compound, the inhibition in vivo at 70 mg/kg (Mus musculus [4]) was 33.2%, the Activity (Mus musculus [5]) was “Active” and the Ear swelling extent (Mus musculus [6]) was 108.2%. It also gave an inhibition in vivo at 100 mg/kg (Mus musculus [7]) of 18.4%.

In the case of `CN(C)CCO/N=C1/C[C@H]2C(C)(C)O[C@H]3CC(=O)OC[C@]32[C@H]2CC[C@]3(C)C(=CC(=O)O[C@H]3c3ccoc3)[C@]12C.Cl`, the pKa [1] is reported as 8.88, the logD [2] is reported as 0.32 and the solubility [3] is reported as 28900 µg/mL. The inhibition in vivo at 70 mg/kg (Mus musculus [4]) was 30%, the Activity (Mus musculus [5]) was “Active” and the Ear swelling extent (Mus musculus [6]) was 100.2%. For the same compound, the inhibition in vivo at 100 mg/kg (Mus musculus [7]) was 24.6%.

With `CC1(C)O[C@H]2CC(=O)OC[C@]23[C@H]2CC[C@]4(C)C(=CC(=O)O[C@H]4c4ccoc4)[C@]2(C)/C(=N\OCCN2CCOCC2)C[C@@H]13.Cl` the pKa [1] was 6.84, the logD [2] was 2.52 and the solubility [3] was 2100 µg/mL. For the same compound, the inhibition in vivo at 70 mg/kg (Mus musculus [4]) was 50%, the Activity (Mus musculus [5]) was “Active” and the Ear swelling extent (Mus musculus [6]) was 96.1%. For the same compound, the inhibition in vivo at 100 mg/kg (Mus musculus [7]) was 27.6%.
